Experiments:
[1] = test system: A549; experiment: Anticancer activity against human A549 cells assessed as cell growth inhibition incubated for 48 hrs by sulforhodamine B assay; assay type: functional
Summary of the method: (§1)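 NCI-60 screen: cell lines grown in RPMI 1640 with 5% FBS and 2 mM L-glutamine, plated in 96-well plates at 5,000–40,000 cells/well depending on doubling time. Each line has one single-dose arm at 10 µM and one dose-response arm giving GI50.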

[2] = test system: HL-60; experiment: Anticancer activity against human HL-60 cells assessed as cell growth inhibition incubated for 48 hrs by sulforhodamine B assay; assay type: functional; summary of the method: as §1
[3] = test system: Hs-578T; experiment: Anticancer activity against human Hs-578T cells assessed as cell growth inhibition incubated for 48 hrs by sulforhodamine B assay; assay type: functional; summary of the method: as §1
[4] = test system: HOP-92; experiment: Anticancer activity against human HOP-92 cells assessed as cell growth inhibition incubated for 48 hrs by sulforhodamine B assay; assay type: functional; summary of the method: as §1
[5] = test system: IGROV-1; experiment: Anticancer activity against human IGROV-1 cells assessed as cell growth inhibition incubated for 48 hrs by sulforhodamine B assay; assay type: functional; summary of the method: as §1
[6] = test system: SF-539; experiment: Anticancer activity against human SF-539 cells assessed as cell growth inhibition at 10 uM incubated for 48 hrs by sulforhodamine B assay; assay type: functional; conditions: read-out: GI
Summary of the method: (§2)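 NCI DTP 60-cell-line screen run at National Cancer Institute. Cells grown in RPMI 1640 with 5% fetal bovine serum and 2 mM L-glutamine, seeded at 5,000–40,000 cells/well depending on doubling time. Single-dose screen at 10 µM gives growth percentage; dose-response series gives GI50.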

[7] = test system: RPMI-8226; experiment: Anticancer activity against human RPMI-8226 cells assessed as cell growth inhibition at 10 uM incubated for 48 hrs by sulforhodamine B assay; assay type: functional; conditions: read-out: GI; summary of the method: as §2
[8] = test system: OVCAR-3; experiment: Anticancer activity against human OVCAR-3 cells assessed as cell growth inhibition at 10 uM incubated for 48 hrs by sulforhodamine B assay; assay type: functional; conditions: read-out: GI; summary of the method: as §2
[9] = test system: NCI-H460; experiment: Anticancer activity against human NCI-H460 cells assessed as cell growth inhibition incubated for 48 hrs by sulforhodamine B assay; assay type: functional; summary of the method: as §2
[10] = test system: MDA-MB-468; experiment: Anticancer activity against human MDA-MB-468 cells assessed as cell growth inhibition incubated for 48 hrs by sulforhodamine B assay; assay type: functional; summary of the method: as §2
[11] = test system: 786-0; experiment: Anticancer activity against human 786-0 cells assessed as cell growth inhibition at 10 uM incubated for 48 hrs by sulforhodamine B assay; assay type: functional; conditions: read-out: GI; summary of the method: as §1
[12] = test system: NCI-H322M; experiment: Anticancer activity against human NCI-H322M cells assessed as cell growth inhibition incubated for 48 hrs by sulforhodamine B assay; assay type: functional; summary of the method: as §2
[13] = test system: NCI-H460; experiment: Anticancer activity against human NCI-H460 cells assessed as cell growth inhibition at 10 uM incubated for 48 hrs by sulforhodamine B assay; assay type: functional; conditions: read-out: GI; summary of the method: as §2
[14] = test system: MDA-MB-435; experiment: Anticancer activity against human MDA-MB-435 cells assessed as cell growth inhibition incubated for 48 hrs by sulforhodamine B assay; assay type: functional; summary of the method: as §2
[15] = test system: NCI/ADR-RES; experiment: Anticancer activity against human NCI/ADR-RES cells assessed as cell growth inhibition incubated for 48 hrs by sulforhodamine B assay; assay type: functional; summary of the method: as §2
[16] = test system: Malme-3M; experiment: Anticancer activity against human Malme-3M cells assessed as cell growth inhibition incubated for 48 hrs by sulforhodamine B assay; assay type: functional; summary of the method: as §2
[17] = test system: EKVX; experiment: Anticancer activity against human EKVX cells assessed as cell growth inhibition incubated for 48 hrs by sulforhodamine B assay; assay type: functional; summary of the method: as §1
[18] = test system: HT-29; experiment: Anticancer activity against human HT-29 cells assessed as cell growth inhibition incubated for 48 hrs by sulforhodamine B assay; assay type: functional; summary of the method: as §1
[19] = test system: SN12C; experiment: Anticancer activity against human SN12C cells assessed as cell growth inhibition incubated for 48 hrs by sulforhodamine B assay; assay type: functional
[20] = test system: U-251; experiment: Anticancer activity against human U-251 cells assessed as cell growth inhibition at 10 uM incubated for 48 hrs by sulforhodamine B assay; assay type: functional; conditions: read-out: GI
[21] = test system: OVCAR-8; experiment: Anticancer activity against human OVCAR-8 cells assessed as cell growth inhibition incubated for 48 hrs by sulforhodamine B assay; assay type: functional; summary of the method: as §2
[22] = test system: OVCAR-4; experiment: Anticancer activity against human OVCAR-4 cells assessed as cell growth inhibition incubated for 48 hrs by sulforhodamine B assay; assay type: functional; summary of the method: as §2
[23] = test system: BT-549; experiment: Anticancer activity against human BT-549 cells assessed as cell growth inhibition at 10 uM incubated for 48 hrs by sulforhodamine B assay; assay type: functional; conditions: read-out: GI; summary of the method: as §1
[24] = Toxicity in healthy human lymphocytes assessed as reduction in cell viability at 10 uM after 24 hrs by Annexin/PI staining based fluorescence assay; conditions: lymphocyte
Summary of the method: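 Normal donor lymphocytes (n=2) isolated from peripheral blood by Ficoll-hypaque, in RPMI with 10% autologous plasma. Exposed to 10 µM for 24 h; % viable cells by annexin/PI binding.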

[25] = test system: SW-620; experiment: Anticancer activity against human SW620 cells assessed as cell growth inhibition at 10 uM incubated for 48 hrs by sulforhodamine B assay; assay type: functional; conditions: read-out: GI
[26] = test system: NCI-H322M; experiment: Anticancer activity against human NCI-H322M cells assessed as cell growth inhibition at 10 uM incubated for 48 hrs by sulforhodamine B assay; assay type: functional; conditions: read-out: GI; summary of the method: as §2
[27] = test system: SNB-19; experiment: Anticancer activity against human SNB-19 cells assessed as cell growth inhibition incubated for 48 hrs by sulforhodamine B assay; assay type: functional
[28] = test system: SR; experiment: Anticancer activity against human SR cells assessed as cell growth inhibition incubated for 48 hrs by sulforhodamine B assay; assay type: functional
[29] = test system: K562; experiment: Anticancer activity against human K562 cells assessed as cell growth inhibition at 10 uM incubated for 48 hrs by sulforhodamine B assay; assay type: functional; conditions: read-out: GI; summary of the method: as §1
[30] = test system: HOP-62; experiment: Anticancer activity against human HOP-62 cells assessed as cell growth inhibition incubated for 48 hrs by sulforhodamine B assay; assay type: functional; summary of the method: as §1
[31] = test system: OVCAR-8; experiment: Anticancer activity against human OVCAR-8 cells assessed as cell growth inhibition at 10 uM incubated for 48 hrs by sulforhodamine B assay; assay type: functional; conditions: read-out: GI; summary of the method: as §2
[32] = test system: MOLT-4; experiment: Anticancer activity against human MOLT-4 cells assessed as cell growth inhibition at 10 uM incubated for 48 hrs by sulforhodamine B assay; assay type: functional; conditions: read-out: GI; summary of the method: as §2
[33] = test system: A498; experiment: Anticancer activity against human A498 cells assessed inhibition of cell growth after 48 hrs by CellTiter-Glo luminescent assay; assay type: functional, cell-based; conditions: A498, 48 h
Summary of the method: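 Human tumour cells kept in RPMI 1640 with 5% FBS and 2 mM L-glutamine, seeded at 5,000–10,000 cells/well and left 2–3 h at 37°C, 5% CO2. Drugs taken from 20 mM DMSO stocks, serially halved ten times in DMSO, then added at 1:100 dilution. Cells exposed for 48 h at 37°C. Viability read by CellTiter-Glo luminescence after 10 min at room temperature.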

[34] = test system: MDA-MB-468; experiment: Anticancer activity against human MDA-MB-468 cells assessed as cell growth inhibition at 10 uM incubated for 48 hrs by sulforhodamine B assay; assay type: functional; conditions: read-out: GI; summary of the method: as §2
[35] = test system: KM12; experiment: Anticancer activity against human KM12 cells assessed as cell growth inhibition incubated for 48 hrs by sulforhodamine B assay; assay type: functional; summary of the method: as §1
[36] = test system: UACC-62; experiment: Anticancer activity against human UACC-62 cells assessed as cell growth inhibition incubated for 48 hrs by sulforhodamine B assay; assay type: functional
[37] = test system: UO-31; experiment: Anticancer activity against human UO-31 cells assessed as cell growth inhibition incubated for 48 hrs by sulforhodamine B assay; assay type: functional
[38] = test system: COLO 205; experiment: Anticancer activity against human COLO 205 cells assessed as cell growth inhibition at 10 uM incubated for 48 hrs by sulforhodamine B assay; assay type: functional; conditions: read-out: GI; summary of the method: as §1
[39] = test system: BT-549; experiment: Anticancer activity against human BT-549 cells assessed as cell growth inhibition incubated for 48 hrs by sulforhodamine B assay; assay type: functional; summary of the method: as §1

- GI50 [1]: 2000 nM
- GI50 [2]: 2000 nM
- GI50 [9]: 2000 nM
- GI50 [10]: 2000 nM
- GI50 [12]: 2000 nM
- GI50 [14]: 2000 nM
- GI50 [18]: 2000 nM
- GI50 [21]: 2000 nM
- GI50 [22]: 2000 nM
- GI50 [39]: 2000 nM
SMILES: COc1cc(CBr)c(B2OC(C)(C)C(C)(C)O2)c(CBr)c1
- GI50 [3]: 2000 nM
- GI50 [4]: 2000 nM
- GI50 [5]: 2000 nM
- inhibition of growth at 10 µM [6]: < 50%
- inhibition of growth at 10 µM [7]: < 50%
- inhibition of growth at 10 µM [8]: < 50%
- inhibition of growth at 10 µM [11]: < 50%
- inhibition of growth at 10 µM [13]: < 50%
- GI50 [15]: 2000 nM
- GI50 [16]: 2000 nM
- GI50 [17]: 2000 nM
- GI50 [19]: 2000 nM
- inhibition of growth at 10 µM [20]: < 50%
- inhibition of growth at 10 µM [23]: < 50%
- Activity [24]: Non-Toxic
- inhibition of growth at 10 µM [25]: < 50%
- inhibition of growth at 10 µM [26]: < 50%
- GI50 [27]: 2000 nM
- GI50 [28]: 2000 nM
- inhibition of growth at 10 µM [29]: < 50%
- GI50 [30]: 2000 nM
- inhibition of growth at 10 µM [31]: < 50%
- inhibition of growth at 10 µM [32]: < 50%
- IC50 [33]: 18.1 µM
- inhibition of growth at 10 µM [34]: < 50%
- GI50 [35]: 2000 nM
- GI50 [36]: 2000 nM
- GI50 [37]: 2000 nM
- inhibition of growth at 10 µM [38]: < 50%
